Laboratory results published in article PMC9136965 (ACS Central Science, 2022).
Values after ≈ are worked out from the molar mass of the structure shown. Where two headings read alike, the source gives them in different places.

How the values were obtained:
B. subtilis 168 cells = assay: Bright-field microscopy of cell morphology; assay type: cell-based, Bacillus subtilis; conditions: B. subtilis 168, bright-field microscopy, Figure 5A
B. subtilis 168 = assay: Cell lytic assay; assay type: cell-based, Bacillus subtilis; conditions: B. subtilis 168, LB, 4× MIC, OD600 at 37 °C, n = 3, Figure 5B
How it was run: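 B. subtilis 168 cultures exposed to test compounds or reference antibiotics to tell lysis from growth arrest. Triplicate experiments (n = 3); values plotted as means with standard deviation (s.d.).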

## CN[C@H](CC(C)C)C(=O)N[C@H]1C(=O)N[C@@H](CC(N)=O)C(=O)N[C@H]2C(=O)N[C@H]3C(=O)N[C@H](C(=O)N[C@H](C(=O)O)c4cc(O)cc(O)c4-c4cc3ccc4O)[C@H](O)c3ccc(c(Cl)c3)Oc3cc2cc(c3O[C@@H]2O[C@H](CO)[C@@H](O)[C@H](O)[C@H]2O[C@H]2C[C@](C)(N)[C@H](O)[C@H](C)O2)Oc2ccc(cc2Cl)[C@H]1O [vancomycin]
M. tuberculosis H37Ra; H37Ra
  MIC: 2 µg/mL (≈ 1.38 µM)

## complestatin
B. subtilis 168 cells
  growth morphology of treated cells: extended and twisted phenotype
B. subtilis 168
  bacteriostatic or lytic action: bacteriostatic
M. tuberculosis H37Ra
  MIC: >128 µg/mL

## corbomycin
B. subtilis 168 cells
  growth morphology of treated cells: extended and twisted phenotype
B. subtilis 168
  bacteriostatic or lytic action: bacteriostatic
